Source: ChEMBL document CHEMBL4689842, “EUbOPEN Chemogenomics Library wave 1” (2021)

Assays:
Type in all cases: toxicity, cell-based
[1] = test system: U2OS; test: Incucyte cell viability with U2OS; details: human, 10 µM, compound concentration 10 uM; note: filed as whole numbers so only -1 and 0 and 1 occur
[2] = test system: U2OS; test: Multiplex assay against U2OS; details: human
How it was run: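 Four dyes were applied at seeding to live cells: Hoechst33342, BioTracker Green Microtubule Cytoskeleton Dye, MitoTracker Red and Annexin V Alexa Fluor 680. Imaging after compound addition used a CQ1 microscope at 37°C and 5% CO2. CellPathfinder machine-learning gating then sorted cells into Hoechst high-intensity objects or normal cells, normal cells into healthy, pyknosed or fragmented nuclei, and pyknosed cells into mitotic or apoptotic, with tubulin, mitochondrial-mass and membrane-permeability phenotypes given as per cents of healthy-nucleus cells.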

[3] = test system: HEK-293T; test: Incucyte cell viability with HEK293T; details: human, 10 µM, compound concentration 10 uM; note: filed as whole numbers so only -1 and 0 and 1 occur
[4] = test system: Fibroblast; test: Incucyte cell viability with human fibroblast; details: 10 µM, compound concentration 10 uM; note: filed as whole numbers so only -1 and 0 and 1 occur
[5] = 0 h, replicate number 1, timepoint 0 hours
[6] = 6 h, replicate number 2, timepoint 6 hours
[7] = 12 h, replicate number 1, timepoint 12 hours
[8] = 18 h, replicate number 1, timepoint 18 hours
[9] = 24 h, replicate number 1, timepoint 24 hours
[10] = 12 h, 1 µM, compound concentration 1 uM, replicate 1
[11] = 12 h, 1 µM, compound concentration 1 uM, replicate 2
[12] = 12 h, 10 µM, compound concentration 10 uM, replicate 1
[13] = 12 h, 10 µM, compound concentration 10 uM, replicate 2
[14] = 24 h, 1 µM, compound concentration 1 uM, replicate 1
[15] = 24 h, 1 µM, compound concentration 1 uM, replicate 2
[16] = 24 h, 10 µM, compound concentration 10 uM, replicate 1
[17] = 24 h, 10 µM, compound concentration 10 uM, replicate 2
[18] = 48 h, 1 µM, compound concentration 1 uM, replicate 1
[19] = 48 h, 1 µM, compound concentration 1 uM, replicate 2
[20] = 48 h, 10 µM, compound concentration 10 uM, replicate 1
[21] = 48 h, 10 µM, compound concentration 10 uM, replicate 2

CC(C)N1CCC(C)(C)c2cc(C#Cc3ccc(C(=O)O)cc3)ccc21
Growth Rate [1, 5]: 0
Growth Rate [1, 6]: 0
Growth Rate [1, 7]: 1
Growth Rate [1, 8]: 1
Growth Rate [1, 9]: 1
Population Apoptotic (%) [2, 10]: 30%
Population Healthy Nuclei (%) [2, 10]: 74%
Population Hoechst High Intensity Objects (%) [2, 10]: 12%
Population Membrane Permeable-Phenotype (%) [2, 10]: 3%
Population Mitochondria Different-Phenotype (%) [2, 10]: 4%
Population Mitotic Cells (%) [2, 10]: 70%
Population Normal (%) [2, 10]: 88%
Population Pyknosed Nuclei (%) [2, 10]: 9%
Population Tubulin-Different-Phenotype (%) [2, 10]: 21%
Total Cell Count [2, 10]: 125
Population Apoptotic (%) [2, 11]: 20%
Population Fragmented Nuclei (%) [2, 11]: 16%
Population Healthy Nuclei (%) [2, 11]: 75%
Population Hoechst High Intensity Objects (%) [2, 11]: 13%
Population Membrane Permeable-Phenotype (%) [2, 11]: 6%
Population Mitochondria Different-Phenotype (%) [2, 11]: 15%
Population Mitotic Cells (%) [2, 11]: 80%
Population Normal (%) [2, 11]: 86%
Population Pyknosed Nuclei (%) [2, 11]: 8%
Population Tubulin-Different-Phenotype (%) [2, 11]: 20%
Total Cell Count [2, 11]: 69
Population Apoptotic (%) [2, 12]: 60%
Population Fragmented Nuclei (%) [2, 12]: 52%
Population Healthy Nuclei (%) [2, 12]: 43%
Population Hoechst High Intensity Objects (%) [2, 12]: 54%
Population Membrane Permeable-Phenotype (%) [2, 12]: 8%
Population Mitochondria Different-Phenotype (%) [2, 12]: 8%
Population Mitotic Cells (%) [2, 12]: 40%
Population Normal (%) [2, 12]: 45%
Population Pyknosed Nuclei (%) [2, 12]: 4%
Population Tubulin-Different-Phenotype (%) [2, 12]: 13%
Total Cell Count [2, 12]: 542
Population Apoptotic (%) [2, 13]: 0%
Population Fragmented Nuclei (%) [2, 13]: 55%
Population Healthy Nuclei (%) [2, 13]: 44%
Population Hoechst High Intensity Objects (%) [2, 13]: 71%
Population Membrane Permeable-Phenotype (%) [2, 13]: 4%
Population Mitochondria Different-Phenotype (%) [2, 13]: 14%
Population Mitotic Cells (%) [2, 13]: 0%
Population Normal (%) [2, 13]: 28%
Population Pyknosed Nuclei (%) [2, 13]: 0%
Population Tubulin-Different-Phenotype (%) [2, 13]: 28%
Total Cell Count [2, 13]: 327
Population Apoptotic (%) [2, 14]: 54%
Population Fragmented Nuclei (%) [2, 14]: 11%
Population Healthy Nuclei (%) [2, 14]: 80%
Population Hoechst High Intensity Objects (%) [2, 14]: 7%
Population Membrane Permeable-Phenotype (%) [2, 14]: 1%
Population Mitochondria Different-Phenotype (%) [2, 14]: 5%
Population Mitotic Cells (%) [2, 14]: 45%
Population Normal (%) [2, 14]: 92%
Population Pyknosed Nuclei (%) [2, 14]: 7%
Population Tubulin-Different-Phenotype (%) [2, 14]: 12%
Total Cell Count [2, 14]: 156
Population Apoptotic (%) [2, 15]: 50%
Population Fragmented Nuclei (%) [2, 15]: 18%
Population Healthy Nuclei (%) [2, 15]: 76%
Population Hoechst High Intensity Objects (%) [2, 15]: 4%
Population Membrane Permeable-Phenotype (%) [2, 15]: 3%
Population Mitochondria Different-Phenotype (%) [2, 15]: 10%
Population Mitotic Cells (%) [2, 15]: 50%
Population Normal (%) [2, 15]: 95%
Population Pyknosed Nuclei (%) [2, 15]: 5%
Population Tubulin-Different-Phenotype (%) [2, 15]: 18%
Total Cell Count [2, 15]: 81
Population Apoptotic (%) [2, 16]: 70%
Population Fragmented Nuclei (%) [2, 16]: 47%
Population Healthy Nuclei (%) [2, 16]: 49%
Population Hoechst High Intensity Objects (%) [2, 16]: 48%
Population Membrane Permeable-Phenotype (%) [2, 16]: 4%
Population Mitochondria Different-Phenotype (%) [2, 16]: 6%
Population Mitotic Cells (%) [2, 16]: 30%
Population Normal (%) [2, 16]: 51%
Population Pyknosed Nuclei (%) [2, 16]: 3%
Population Tubulin-Different-Phenotype (%) [2, 16]: 14%
Total Cell Count [2, 16]: 566
Population Apoptotic (%) [2, 17]: 100%
Population Fragmented Nuclei (%) [2, 17]: 49%
Population Healthy Nuclei (%) [2, 17]: 47%
Population Hoechst High Intensity Objects (%) [2, 17]: 66%
Population Membrane Permeable-Phenotype (%) [2, 17]: 3%
Population Mitochondria Different-Phenotype (%) [2, 17]: 3%
Population Mitotic Cells (%) [2, 17]: 0%
Population Normal (%) [2, 17]: 33%
Population Pyknosed Nuclei (%) [2, 17]: 2%
Population Tubulin-Different-Phenotype (%) [2, 17]: 26%
Total Cell Count [2, 17]: 352
Population Apoptotic (%) [2, 18]: 25%
Population Fragmented Nuclei (%) [2, 18]: 6%
Population Healthy Nuclei (%) [2, 18]: 90%
Population Membrane Permeable-Phenotype (%) [2, 18]: 3%
Population Mitochondria Different-Phenotype (%) [2, 18]: 5%
Population Mitotic Cells (%) [2, 18]: 75%
Population Pyknosed Nuclei (%) [2, 18]: 3%
Population Tubulin-Different-Phenotype (%) [2, 18]: 17%
Total Cell Count [2, 18]: 245
Population Apoptotic (%) [2, 19]: 33%
Population Fragmented Nuclei (%) [2, 19]: 14%
Population Healthy Nuclei (%) [2, 19]: 83%
Population Hoechst High Intensity Objects (%) [2, 19]: 6%
Population Membrane Permeable-Phenotype (%) [2, 19]: 4%
Population Mitochondria Different-Phenotype (%) [2, 19]: 9%
Population Mitotic Cells (%) [2, 19]: 66%
Population Normal (%) [2, 19]: 93%
Population Pyknosed Nuclei (%) [2, 19]: 2%
Population Tubulin-Different-Phenotype (%) [2, 19]: 20%
Total Cell Count [2, 19]: 122
Population Apoptotic (%) [2, 20]: 30%
Population Fragmented Nuclei (%) [2, 20]: 38%
Population Healthy Nuclei (%) [2, 20]: 57%
Population Hoechst High Intensity Objects (%) [2, 20]: 38%
Population Membrane Permeable-Phenotype (%) [2, 20]: 1%
Population Mitochondria Different-Phenotype (%) [2, 20]: 10%
Population Mitotic Cells (%) [2, 20]: 69%
Population Normal (%) [2, 20]: 61%
Population Pyknosed Nuclei (%) [2, 20]: 3%
Population Tubulin-Different-Phenotype (%) [2, 20]: 12%
Total Cell Count [2, 20]: 653
Population Apoptotic (%) [2, 21]: 100%
Population Fragmented Nuclei (%) [2, 21]: 44%
Population Healthy Nuclei (%) [2, 21]: 55%
Population Hoechst High Intensity Objects (%) [2, 21]: 57%
Population Membrane Permeable-Phenotype (%) [2, 21]: 2%
Population Mitochondria Different-Phenotype (%) [2, 21]: 8%
Population Mitotic Cells (%) [2, 21]: 0%
Population Normal (%) [2, 21]: 42%
Population Pyknosed Nuclei (%) [2, 21]: 0%
Population Tubulin-Different-Phenotype (%) [2, 21]: 28%
Total Cell Count [2, 21]: 411
Growth Rate [3, 5]: 1
Growth Rate ([3]; 0 h, replicate number 2, timepoint 0 hours): 0
Growth Rate ([3]; 6 h, replicate number 1, timepoint 6 hours): 1
Growth Rate [3, 7]: 0
Growth Rate [3, 8]: 0
Growth Rate [3, 9]: 0
Growth Rate [4, 5]: 0
Growth Rate [4, 6]: 0
Growth Rate [4, 7]: 0
Growth Rate ([4]; 12 h, replicate number 2, timepoint 12 hours): 1
Growth Rate [4, 8]: 0
Growth Rate [4, 9]: 0
